Test results published in ChEMBL document CHEMBL1136923, “Highly potent, orally available anti-inflammatory broad-spectrum chemokine inhibitors” (J Med Chem, 2009).

Tests used:
[1] = target: C-C chemokine receptor type 2 (Homo sapiens) (UniProt P41597); assay: Antagonist activity at CCR2 in human THP1 cells assessed as inhibition of CCL2-induced chemotaxis at 100 nM after 2 hrs by microtiter format trans-well migration assay; assay type: functional, cell-based; details: THP-1
How it was run: (§1)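 Microtiter trans-well migration assay in Gey's balanced salt solution with 1 mg/mL endotoxin-free BSA, no fetal calf serum. Migration ran 2 h at 37 °C. Compounds dissolved in DMSO and added to both top and bottom compartments, final DMSO 1%.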

THP-1 [2] = assay: Toxicity in human THP1 cells assessed as change in cell size at 0.1 nM by forward scatter flow cytometry relative to control; assay type: cell-based; details: thp-1, 0.0001 µM
Mus musculus [3] = assay: Antiinflammatory activity in mouse assessed as inhibition of LPS-induced TNFalpha upregulation at 0.00075 mg, sc measured 2 hrs after LPS challenge; assay type: functional
How it was run: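 Murine sublethal endotoxemia: LPS given intraperitoneally, serum TNF-α measured 2 h after LPS injection. Compound vehicle 0.6% DMSO plus 1% carboxymethylcellulose (final concentrations) in sterile water.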

Mus musculus [4] = assay: Antiinflammatory activity in mouse assessed as inhibition of LPS-induced TNFalpha upregulation at 0.25 mg, sc measured 2 hrs after LPS challenge; assay type: functional
How it was run: (§2)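 Murine sublethal endotoxemia: LPS given intraperitoneally, with serum TNF-α measured 2 h after the LPS injection as the end point. Compound was given subcutaneously or orally. Vehicle was 0.6% DMSO and 1% carboxymethylcellulose (final concentrations) in sterile water. Effect is reported as % relative to control.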

Mus musculus [5] = assay: Antiinflammatory activity in mouse assessed as inhibition of LPS-induced TNFalpha upregulation at 0.075 mg, po measured 2 hrs after LPS challenge; assay type: functional; how it was run: as §2
Mus musculus [6] = assay: Antiinflammatory activity in po dosed mouse assessed as inhibition of LPS-induced TNFalpha upregulation measured 2 hrs after LPS challenge relative to control; assay type: functional
How it was run: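 Murine sublethal LPS endotoxemia screen. LPS is injected intraperitoneally and serum TNF-α is measured 2 h later as the end point. Compound is given subcutaneously or orally in a vehicle of 0.6% DMSO plus 1% carboxymethylcellulose (final concentrations) in sterile water. Values are % relative to control.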

[7] = target: C-X-C chemokine receptor type 4 (Homo sapiens) (UniProt P61073); assay: Antagonist activity at CXCR4 in human THP1 cells assessed as inhibition of CXCL12-induced chemotaxis at 0.01 nM after 2 hrs by microtiter format trans-well migration assay; assay type: functional, cell-based; details: THP-1; how it was run: as §1
Chain of C-X-C chemokine receptor type 4 (Homo sapiens) (P61073 whole entry): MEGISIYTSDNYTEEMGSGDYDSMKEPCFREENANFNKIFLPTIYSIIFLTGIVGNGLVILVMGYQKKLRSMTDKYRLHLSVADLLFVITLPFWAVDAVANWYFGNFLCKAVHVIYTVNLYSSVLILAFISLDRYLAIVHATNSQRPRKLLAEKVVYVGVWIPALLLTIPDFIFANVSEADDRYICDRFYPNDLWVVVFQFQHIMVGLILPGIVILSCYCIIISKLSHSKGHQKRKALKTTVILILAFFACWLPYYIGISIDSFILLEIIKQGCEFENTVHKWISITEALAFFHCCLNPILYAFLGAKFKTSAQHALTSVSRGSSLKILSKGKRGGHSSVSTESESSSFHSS

THP-1 [8] = assay: Endogenous chemoattractant activity at human THP1 cells assessed as cell migration at 0.001 nM after 2 hrs by microtiter format trans-well migration assay; assay type: functional
THP-1 [9] = assay: Toxicity in human THP1 cells assessed as change in cell size at 10 nM by forward scatter flow cytometry relative to control; assay type: cell-based; details: thp-1, 0.01 µM
[10] = target: C-X-C chemokine receptor type 4 (Homo sapiens) (UniProt P61073); assay: Antagonist activity at CXCR4 in human THP1 cells assessed as inhibition of CXCL12-induced chemotaxis at 100 nM after 2 hrs by microtiter format trans-well migration assay; assay type: functional, cell-based; details: THP-1; how it was run: as §1
[11] = target: T1, C-C chemokine receptor type 1 (Homo sapiens) (UniProt P32246); assay: Antagonist activity at CCR1 in human THP1 cells assessed as inhibition of CCL3-induced chemotaxis after 2 hrs by microtiter format trans-well migration assay; assay type: functional, cell-based; details: THP-1; how it was run: as §1
T1 sequence (whole entry): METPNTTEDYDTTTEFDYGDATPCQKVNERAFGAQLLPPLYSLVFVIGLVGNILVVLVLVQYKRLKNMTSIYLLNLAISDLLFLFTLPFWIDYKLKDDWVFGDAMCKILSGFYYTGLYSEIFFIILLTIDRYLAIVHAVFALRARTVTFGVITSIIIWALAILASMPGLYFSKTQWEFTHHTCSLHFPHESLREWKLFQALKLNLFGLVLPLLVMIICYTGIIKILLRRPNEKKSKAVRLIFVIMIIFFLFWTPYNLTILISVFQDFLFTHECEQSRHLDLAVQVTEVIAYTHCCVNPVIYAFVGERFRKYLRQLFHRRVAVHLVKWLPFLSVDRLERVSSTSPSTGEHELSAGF

Mus musculus [12] = assay: Antiinflammatory activity in mouse assessed as inhibition of LPS-induced TNFalpha upregulation at 0.075 mg, sc measured 2 hrs after LPS challenge; assay type: functional; how it was run: as §2
[13] = target: C-C chemokine receptor type 5 (Homo sapiens) (UniProt P51681); assay: Antagonist activity at CCR5 in human THP1 cells assessed as inhibition of CCL5-induced chemotaxis at 10 nM after 2 hrs by microtiter format trans-well migration assay; assay type: functional, cell-based; details: THP-1; how it was run: as §1
Chain of C-C chemokine receptor type 5 (Homo sapiens) (P51681 whole entry, looked up): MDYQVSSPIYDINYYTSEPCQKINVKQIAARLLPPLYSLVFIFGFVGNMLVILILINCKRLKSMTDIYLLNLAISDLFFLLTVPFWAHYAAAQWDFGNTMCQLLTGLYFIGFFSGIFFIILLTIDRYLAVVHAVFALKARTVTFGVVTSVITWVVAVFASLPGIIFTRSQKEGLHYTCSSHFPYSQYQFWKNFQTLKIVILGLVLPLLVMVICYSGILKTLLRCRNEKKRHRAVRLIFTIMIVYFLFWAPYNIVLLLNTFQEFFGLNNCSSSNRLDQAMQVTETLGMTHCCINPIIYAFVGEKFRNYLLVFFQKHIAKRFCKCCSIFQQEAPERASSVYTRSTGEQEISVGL

[14] = Half life in Sprague-Dawley rat at 3 mg/kg, po administered as single dose; assay type: ADME, organism-based; design: dose 3 mg/kg, route oral; details: in vivo
How it was run: (§3)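 Male Sprague-Dawley rats, three per compound, receive a single oral dose by gavage in 1% carboxymethylcellulose in 0.9% saline, with food and water ad libitum. Plasma is sampled from 5 to 480 min and drug is quantified by positive-mode LC/MS/MS after acetonitrile/formic acid extraction. The lower limit of quantitation is about 2 ng/mL. Exposure is AUC(0→t) by the linear/log trapezoidal rule, and F is oral fractional bioavailability.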

[15] = target: T1, C-C chemokine receptor type 1 (Homo sapiens); assay: Antagonist activity at CCR1 in human THP1 cells assessed as inhibition of CCL3-induced chemotaxis at 0.1 nM after 2 hrs by microtiter format trans-well migration assay; assay type: functional, cell-based; details: THP-1; how it was run: as §1
THP-1 [16] = assay: Endogenous chemoattractant activity at human THP1 cells assessed as cell migration at 0.1 nM after 2 hrs by microtiter format trans-well migration assay; assay type: functional
[17] = Antagonist activity at Interleukin-8 receptor in human PMNC assessed as inhibition of CXCL8-induced chemotaxis after 2 hrs by microtiter format trans-well migration assay; assay type: functional; details: read-out: ED50 (the source's name); how it was run: as §1
[18] = Fractional bioavailability in Sprague-Dawley rat at 3 mg/kg, po administered as single dose; assay type: ADME, organism-based; details: in vivo; how it was run: as §3
[19] = target: C-C chemokine receptor type 5 (Homo sapiens) (UniProt P51681); assay: Antagonist activity at CCR5 in human THP1 cells assessed as inhibition of CCL5-induced chemotaxis at 0.1 nM after 2 hrs by microtiter format trans-well migration assay; assay type: functional, cell-based; details: THP-1; how it was run: as §1
THP-1 [20] = assay: Cytotoxicity against human THP1 cells up to 100 uM by trypan blue exclusion assay; assay type: cell-based
THP-1 [21] = assay: Endogenous chemoattractant activity at human THP1 cells assessed as cell migration at 0.01 nM after 2 hrs by microtiter format trans-well migration assay; assay type: functional
THP-1 [22] = assay: Endogenous chemoattractant activity at human THP1 cells assessed as cell migration at 1 uM after 2 hrs by microtiter format trans-well migration assay; assay type: functional
[23] = target: T2, C5a anaphylatoxin chemotactic receptor 1 (Homo sapiens) (UniProt P21730); assay: Antagonist activity at C5a receptor in human PMNC assessed as inhibition of C5a-induced chemotaxis after 2 hrs by microtiter format trans-well migration assay; assay type: functional; how it was run: as §1
T2 sequence (whole entry): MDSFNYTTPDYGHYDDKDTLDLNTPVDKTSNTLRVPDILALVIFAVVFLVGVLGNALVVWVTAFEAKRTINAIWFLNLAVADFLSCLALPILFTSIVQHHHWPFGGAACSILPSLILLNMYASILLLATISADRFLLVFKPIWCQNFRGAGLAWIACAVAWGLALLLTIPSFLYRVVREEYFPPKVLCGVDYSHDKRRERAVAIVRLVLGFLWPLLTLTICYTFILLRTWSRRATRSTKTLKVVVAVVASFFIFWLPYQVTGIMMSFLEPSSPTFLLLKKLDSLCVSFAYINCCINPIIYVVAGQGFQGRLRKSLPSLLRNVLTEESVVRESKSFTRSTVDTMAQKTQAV

Chain of C-C chemokine receptor type 2 (Homo sapiens) (P41597 whole entry, looked up): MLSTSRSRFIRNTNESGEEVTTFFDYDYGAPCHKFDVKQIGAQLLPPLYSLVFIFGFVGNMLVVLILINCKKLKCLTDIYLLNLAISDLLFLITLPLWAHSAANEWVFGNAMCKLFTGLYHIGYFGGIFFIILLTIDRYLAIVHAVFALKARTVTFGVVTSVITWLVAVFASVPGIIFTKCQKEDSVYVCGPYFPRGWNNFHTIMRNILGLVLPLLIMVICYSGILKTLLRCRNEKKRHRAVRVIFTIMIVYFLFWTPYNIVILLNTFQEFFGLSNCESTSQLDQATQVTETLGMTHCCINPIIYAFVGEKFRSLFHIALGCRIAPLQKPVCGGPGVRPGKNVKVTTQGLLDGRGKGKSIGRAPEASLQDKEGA

inhibition [1]: 93%
inhibition [7]: 15.5%
inhibition [10]: 111%
ED50 [11]: 0.15 nM
inhibition [13]: 102%
half-life [14]: 1.7 h
inhibition [15]: 43%
bioavailability [18]: 16%
inhibition [19]: 16.5%
Structure (SMILES): CCCCCCCCCCC(C)(C)C(=O)N[C@H]1CCCCNC1=O
fold change (FC) (THP-1 [2]): 1.04
inhibition (INH) (Mus musculus [3]): 57%
inhibition (INH) (Mus musculus [4]): 79%
inhibition (INH) (Mus musculus [5]): 80%
inhibition (INH) (Mus musculus [6]): 70%
Activity (THP-1 [8]): 4282%
fold change (FC) (THP-1 [9]): 1.04
inhibition (INH) (Mus musculus [12]): 66%
Activity (THP-1 [16]): 2556%
EC50 [17]: 0.3 nM
Activity (THP-1 [20]): Non-toxic
Activity (THP-1 [21]): 5337%
Activity (THP-1 [22]): 4626%
ED50 [23]: > 1000 nM
